Reference: ChEMBL document CHEMBL5661970 (Cancer Res, 2006)
Activity calls are given as the source filed them. No cut-off for these calls is given here.

Key:
[1] = target: Mitogen-activated protein kinase 3 (Homo sapiens, UniProt P27361); experiment: Inhibition of ERK1 phosphorylation in bFGF-stimulated serum-starved human HUVEC cells by immunoblotting analysis; type: cell-based
[2] = Cmax in F344/N JcL-rnu athymic rat at 1 mg/kg, po measured upto 72 hrs by HPLC-MS/MS analysis; type: ADME, organism-based; conditions: in vivo
Summary of the method: (§1)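 Female F344/N JcL-rnu rats, four per group, single p.o. dose suspended in 0.5% methyl cellulose. Tail-vein blood sampled at set times to 72 h. Serum spiked with internal standard, deproteinated with acetonitrile, analysed by HPLC-MS/MS. Parameters derived by noncompartmental analysis.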

[3] = Apparent oral volume of distribution in F344/N JcL-rnu athymic rat at 1 mg/kg, po measured upto 72 hrs by HPLC-MS/MS analysis; type: ADME, organism-based; conditions: in vivo; summary of the method: as §1
[4] = Inhibition of IGF-1R phosphorylation in serum starved human HT-29 cells incubated for 1 hr by immunoblotting analysis; type: cell-based
Summary of the method: (§2)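 Cells starved overnight in basic medium with 0.5% FBS, incubated 1 h with compound or 0.1% DMSO, then stimulated 5 min at 37°C with human recombinant cognate ligand. Receptor immunoprecipitated from lysate and immunoblotted for phosphotyrosine; IC50 by nonlinear regression of percent inhibition, n = 4.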

[5] = Apparent oral clearance in F344/N JcL-rnu athymic rat at 1 mg/kg, po measured upto 72 hrs by HPLC-MS/MS analysis; type: ADME, organism-based; conditions: in vivo; summary of the method: as §1
[6] = Tmax in F344/N JcL-rnu athymic rat at 5 mg/kg, po measured upto 72 hrs by HPLC-MS/MS analysis; type: ADME, organism-based; conditions: in vivo; summary of the method: as §1
CAKI-1 = experiment: Antitumor activity against human CAKI-1 cells xenografted in gamma-irradiation induced RH-rnu/rnu athymic rat assessed as tumor growth inhibition at 1.0 mg/kg, po administered once daily for 2 weeks and measured on day 14 relative to control; type: functional; conditions: CAKI-1, light or radiation study, 336 h, read-out: TGI
Summary of the method: (§3)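 Rats were γ-irradiated with 7 Gy whole body, and 24 h later received s.c. tumor cells. Fragments (20-30 mg) from ~1,500 mm3 tumors were then implanted s.c. into irradiated athymic rats. Oral dosing at 0.2 or 1 mg/kg or vehicle ran once daily for 2 weeks from day 0. Tumors were measured with calipers twice weekly (length×width²×0.5). TGI% was taken versus vehicle on day 14 (BxPC-3: day 13), with an unpaired t test on RTV.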

[7] = target: Mitogen-activated protein kinase 1 (Homo sapiens, UniProt P28482); experiment: Inhibition of ERK2 phosphorylation in EGF-stimulated serum-starved human HUVEC cells by immunoblotting analysis; type: cell-based
Calu-6 [8] = experiment: Antitumor activity against human Calu-6 cells xenografted in RH-rnu/rnu athymic rat assessed as decrease in capillary permeability in tumor at 1.0 mg/kg, po measured on day 13 by DCE-MRI analysis relative to control; type: functional; design: scale not given: the % may be the effect or the level left
Calu-6 [9] = experiment: Antitumor activity against human Calu-6 cells xenografted in RH-rnu/rnu athymic rat assessed as capillary permeability in tumor measured on day 21 by DCE-MRI analysis; type: functional, cell-based
A549 [10] = experiment: Antitumor activity against human A549 cells xenografted in F344/N Jcl-rnu athymic rat assessed as reduction in number of CD31-positive cells in viable regions of tumor at 0.04 mg/kg, po administered once daily for 7 days by immunofluorescence staining analysis relative to control; conditions: time 7 day
[11] = Half life in F344/N JcL-rnu athymic rat at 1 mg/kg, po measured upto 72 hrs by HPLC-MS/MS analysis; type: ADME, organism-based; conditions: in vivo; summary of the method: as §1
HUVEC = experiment: Antiproliferative activity against bFGF-induced human HUVEC cells assessed as cell viability incubated for 72 hrs by WST-1 assay
[12] = target: Insulin-like growth factor 1 receptor (Homo sapiens, UniProt P08069); experiment: Inhibition of IGF-1R (unknown origin) in presence of ATP
Summary of the method: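 Cell-free kinase assay using recombinant tyrosine kinases with 1 μmol/L ATP, run in quadruplicate. IC50 values determined.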

[13] = target: Epidermal growth factor receptor (Homo sapiens, UniProt P00533); experiment: Inhibition of EGFR phosphorylation in serum starved human A-431 cells incubated for 1 hr by immunoblotting analysis; type: cell-based; summary of the method: as §2
Calu-6 [14] = experiment: Antitumor activity against human Calu-6 cells xenografted in RH-rnu/rnu athymic rat assessed as decrease in capillary permeability in tumor at 1 mg/kg, po measured on day 2 by DCE-MRI analysis relative to control; design: scale not given: the % may be the effect or the level left
[15] = Antitumor activity against human CGL-9 cells xenografted in gamma-irradiation induced RH-rnu/rnu athymic rat assessed as tumor growth inhibition at 0.2 mg/kg, po administered once daily for 2 weeks and measured on day 14 relative to control; type: functional; conditions: CGL-9, light or radiation study, 336 h, read-out: TGI; summary of the method: as §3
[16] = AUC (0-infinity) in F344/N JcL-rnu athymic rat at 5 mg/kg, po measured upto 72 hrs by HPLC-MS/MS analysis; type: ADME, organism-based; conditions: in vivo
Summary of the method: (§4)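 Female athymic rats, four per group, given a single oral dose suspended in 0.5% methyl cellulose in water. Tail-vein blood was drawn at set times up to 72 h. Serum was spiked with internal standard, deproteinated with acetonitrile and analysed by HPLC-MS/MS. AUCinf came from noncompartmental analysis.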

DU-145 = experiment: Antitumor activity against human DU-145 cells xenografted in gamma-irradiation induced RH-rnu/rnu athymic rat assessed as tumor growth inhibition at 0.2 mg/kg, po administered once daily for 2 weeks and measured on day 14 relative to control; type: functional; conditions: DU-145, light or radiation study, 336 h, read-out: TGI; summary of the method: as §3
[17] = target: Platelet-derived growth factor receptor beta (Homo sapiens, UniProt P09619); experiment: Inhibition of PDGFR-beta phosphorylation in serum starved human NHDF cells incubated for 1 hr by immunoblotting analysis; type: cell-based
Summary of the method: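 Cells starved overnight in basic medium with 0.5% FBS, incubated 1 h with compound or 0.1% DMSO, then stimulated with human recombinant ligand for 5 min at 37°C. Lysates immunoprecipitated with receptor antibody and immunoblotted for phosphotyrosine. IC50 from nonlinear regression of percentage inhibition (n = 4).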

[18] = AUC (0-infinity) in F344/N JcL-rnu athymic rat at 1 mg/kg, po measured upto 72 hrs by HPLC-MS/MS analysis; type: ADME, organism-based; conditions: in vivo; summary of the method: as §4
LoVo [19] = experiment: Antitumor activity against human LoVo cells xenografted in gamma-irradiation induced RH-rnu/rnu athymic rat assessed as relative tumor volume at 1 mg/kg, po administered once daily for 2 weeks and measured on day 21; type: functional
Summary of the method: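 Tumor fragments were grown in γ-irradiated (7 Gy) athymic rats, followed by once-daily oral dosing at 1 mg/kg for 2 weeks. Tumor volume was measured with calipers as length×width²×0.5. Relative tumor volume was calculated as volume on day x divided by volume on day 0.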

LoVo [20] = experiment: Antitumor activity against human LoVo cells xenografted in gamma-irradiation induced RH-rnu/rnu athymic rat assessed as tumor growth inhibition at 0.2 mg/kg, po administered once daily for 2 weeks and measured on day 14 relative to control; type: functional; conditions: light or radiation study, 336 h, read-out: TGI; summary of the method: as §3
A549 [21] = experiment: Antitumor activity against human A549 cells xenografted in F344/N Jcl-rnu athymic rat assessed as reduction in number of CD31-positive cells in viable regions of tumor at 0.2 mg/kg, po administered once daily for 7 days by immunofluorescence staining analysis relative to control; conditions: time 7 day

Chain of Insulin-like growth factor 1 receptor (P08069 31-736 limits assumed): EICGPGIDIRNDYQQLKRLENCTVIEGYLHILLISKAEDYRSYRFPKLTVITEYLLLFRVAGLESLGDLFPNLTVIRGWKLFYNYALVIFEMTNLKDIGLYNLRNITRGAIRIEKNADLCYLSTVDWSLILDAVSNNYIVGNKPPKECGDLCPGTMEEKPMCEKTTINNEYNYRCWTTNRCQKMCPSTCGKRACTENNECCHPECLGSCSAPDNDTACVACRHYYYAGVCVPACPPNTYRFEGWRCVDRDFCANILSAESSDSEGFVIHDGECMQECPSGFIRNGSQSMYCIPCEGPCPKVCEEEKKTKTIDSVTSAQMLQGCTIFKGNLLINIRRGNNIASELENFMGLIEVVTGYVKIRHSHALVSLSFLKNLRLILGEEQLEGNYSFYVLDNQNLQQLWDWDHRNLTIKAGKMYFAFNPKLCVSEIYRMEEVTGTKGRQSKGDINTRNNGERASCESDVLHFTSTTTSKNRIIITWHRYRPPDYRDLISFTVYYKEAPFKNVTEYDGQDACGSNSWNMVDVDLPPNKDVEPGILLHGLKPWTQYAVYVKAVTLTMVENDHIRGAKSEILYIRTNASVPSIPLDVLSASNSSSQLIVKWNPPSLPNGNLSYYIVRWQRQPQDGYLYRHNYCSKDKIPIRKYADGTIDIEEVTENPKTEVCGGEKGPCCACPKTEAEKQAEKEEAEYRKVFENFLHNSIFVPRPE
Chain of Insulin-like growth factor 1 receptor (P08069 741-1367 limits assumed): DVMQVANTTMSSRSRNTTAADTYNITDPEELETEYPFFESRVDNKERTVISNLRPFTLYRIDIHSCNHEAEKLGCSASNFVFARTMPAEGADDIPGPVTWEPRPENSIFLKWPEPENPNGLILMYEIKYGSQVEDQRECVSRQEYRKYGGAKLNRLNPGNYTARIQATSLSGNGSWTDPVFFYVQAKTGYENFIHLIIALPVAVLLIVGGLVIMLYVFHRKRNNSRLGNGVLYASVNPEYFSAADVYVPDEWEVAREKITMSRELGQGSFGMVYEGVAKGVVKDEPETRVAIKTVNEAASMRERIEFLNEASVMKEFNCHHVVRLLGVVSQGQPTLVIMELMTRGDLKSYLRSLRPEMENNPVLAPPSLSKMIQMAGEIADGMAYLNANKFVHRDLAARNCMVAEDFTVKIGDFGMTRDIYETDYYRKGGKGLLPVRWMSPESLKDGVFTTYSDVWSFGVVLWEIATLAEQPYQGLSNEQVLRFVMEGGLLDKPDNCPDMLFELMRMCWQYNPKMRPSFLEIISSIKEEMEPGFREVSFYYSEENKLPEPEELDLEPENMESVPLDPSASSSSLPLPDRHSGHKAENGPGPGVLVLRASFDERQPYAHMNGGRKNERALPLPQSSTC
Chain of Mitogen-activated protein kinase 3 (P27361 whole entry): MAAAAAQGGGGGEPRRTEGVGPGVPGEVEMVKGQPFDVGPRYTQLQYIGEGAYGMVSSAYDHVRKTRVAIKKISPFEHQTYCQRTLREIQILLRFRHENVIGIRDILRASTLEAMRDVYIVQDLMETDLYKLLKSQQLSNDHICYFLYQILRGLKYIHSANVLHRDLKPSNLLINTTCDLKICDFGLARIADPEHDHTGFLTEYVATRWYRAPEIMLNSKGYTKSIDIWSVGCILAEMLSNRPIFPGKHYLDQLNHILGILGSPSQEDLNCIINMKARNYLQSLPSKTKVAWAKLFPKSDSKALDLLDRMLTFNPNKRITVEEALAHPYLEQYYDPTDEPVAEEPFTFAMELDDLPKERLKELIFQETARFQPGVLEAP
Chain of Mitogen-activated protein kinase 1 (P28482 whole entry): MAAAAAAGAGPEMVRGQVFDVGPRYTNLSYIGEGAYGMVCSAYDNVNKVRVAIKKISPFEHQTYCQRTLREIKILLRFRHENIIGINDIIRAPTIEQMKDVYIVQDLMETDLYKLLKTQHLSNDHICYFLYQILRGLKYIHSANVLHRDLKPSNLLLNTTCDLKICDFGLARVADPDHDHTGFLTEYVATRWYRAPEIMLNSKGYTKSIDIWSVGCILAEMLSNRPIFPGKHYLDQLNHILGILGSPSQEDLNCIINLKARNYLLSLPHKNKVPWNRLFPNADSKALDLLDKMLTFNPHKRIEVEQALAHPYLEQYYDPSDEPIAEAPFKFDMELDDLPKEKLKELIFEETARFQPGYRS
Chain of Epidermal growth factor receptor (P00533 whole entry): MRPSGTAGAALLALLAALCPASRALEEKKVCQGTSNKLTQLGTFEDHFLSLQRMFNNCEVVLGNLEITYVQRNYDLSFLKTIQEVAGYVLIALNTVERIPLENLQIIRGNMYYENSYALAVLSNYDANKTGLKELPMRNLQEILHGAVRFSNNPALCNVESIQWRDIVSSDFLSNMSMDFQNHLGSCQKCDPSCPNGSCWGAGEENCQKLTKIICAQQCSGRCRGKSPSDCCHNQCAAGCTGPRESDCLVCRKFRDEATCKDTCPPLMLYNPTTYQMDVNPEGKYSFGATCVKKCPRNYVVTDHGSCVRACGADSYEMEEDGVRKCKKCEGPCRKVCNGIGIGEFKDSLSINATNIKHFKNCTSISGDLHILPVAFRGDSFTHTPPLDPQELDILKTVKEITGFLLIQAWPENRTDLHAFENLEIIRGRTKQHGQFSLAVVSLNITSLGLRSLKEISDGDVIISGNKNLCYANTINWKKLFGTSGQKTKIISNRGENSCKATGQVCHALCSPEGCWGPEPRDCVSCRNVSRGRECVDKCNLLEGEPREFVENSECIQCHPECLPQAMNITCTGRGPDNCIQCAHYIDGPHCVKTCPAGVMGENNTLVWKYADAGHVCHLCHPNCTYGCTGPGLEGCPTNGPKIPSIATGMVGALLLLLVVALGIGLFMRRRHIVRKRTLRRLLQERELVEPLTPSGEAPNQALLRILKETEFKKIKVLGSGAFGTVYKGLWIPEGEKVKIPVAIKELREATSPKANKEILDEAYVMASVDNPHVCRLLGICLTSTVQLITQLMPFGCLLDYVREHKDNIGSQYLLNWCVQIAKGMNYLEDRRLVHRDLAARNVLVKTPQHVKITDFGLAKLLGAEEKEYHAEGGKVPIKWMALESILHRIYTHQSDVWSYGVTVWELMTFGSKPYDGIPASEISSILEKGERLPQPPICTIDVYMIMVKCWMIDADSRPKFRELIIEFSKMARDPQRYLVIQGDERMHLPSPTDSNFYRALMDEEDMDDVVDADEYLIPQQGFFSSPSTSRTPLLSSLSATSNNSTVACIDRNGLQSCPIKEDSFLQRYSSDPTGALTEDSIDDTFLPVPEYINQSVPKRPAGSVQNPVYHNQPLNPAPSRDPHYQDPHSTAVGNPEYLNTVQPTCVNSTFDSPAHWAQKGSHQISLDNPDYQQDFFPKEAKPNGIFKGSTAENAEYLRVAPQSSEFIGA

With `COc1cc2nccc(Oc3ccc(NC(=O)Nc4cc(C)on4)c(Cl)c3)c2cc1OC` [TIVOZANIB] the inhibition [1] was “inactive”, the Cmax [2] was 484 ng/mL and the Vd/F [3] was 1.54 L/kg. The IC50 [4] was “Not Determined(Insoluble)”, the CL/F [5] was 2.2 mL/min/kg and the Tmax [6] was 3.5 h. For the same compound, the inhibition in vivo at 1 mg/kg (CAKI-1) was greater than 100%, the inhibition [7] was “inactive” and the Activity (Calu-6 [8]) was 61%. The Activity (Calu-6 [9]) was “inactive”, the Activity (A549 [10]) was 15.7% and the half-life [11] was 8.13 h. For the same compound, the IC50 (HUVEC) was greater than 0.3 µM, the IC50 [12] was greater than 1 µM and the IC50 [13] was “Not Determined(Insoluble)”. It also gave an Activity (Calu-6 [14]) of 55%, an inhibition in vivo at 0.2 mg/kg [15] of 46% and an AUC(0-inf) [16] of 44500 ng·h/mL. For the same compound, the inhibition in vivo at 0.2 mg/kg (DU-145) was 90.6%, the IC50 [17] was […] and the AUC(0-inf) [18] was 7640 ng·h/mL. For the same compound, the Activity (LoVo [19]) was 0.85, the inhibition in vivo at 0.2 mg/kg (LoVo [20]) was 60.3% and the Activity (A549 [21]) was 20.7%.
